Calls of active or inactive are those of the source. No cut-off for these calls is given here.
How the values were obtained:
[1] = test system: Protein cereblon/Epidermal growth factor receptor (Homo sapiens), P00533+Q96SW2 [L858R]; experiment: Protac activity at CRBN/EGFR L858R mutant in human H3255 cells assessed as induction of EGFR degradation treated 8 hrs post serum starvation measured after 16 hrs by Western blot analysis; format: cell-based
[2] = test system: Protein cereblon/Epidermal growth factor receptor (Homo sapiens), P00533+Q96SW2 [UNDEFINED MUTATION]; experiment: Protac activity at CRBN/EGFR exon 19 deletion mutant in human HCC827 cells assessed as induction of EGFR degradation at >=50 nM treated 8 hrs post serum starvation measured after 16 hrs by Western blot analysis relative to control; format: cell-based
How it was run: (§1)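 Cultured to 80% confluence in RPMI/1640 with 20% FBS at 37 °C and 5% CO2, then switched to serum-free medium for 8 h. Degraders were added over a concentration range up to 10 μM for 16 h, with gefitinib at 1 μM as reference. Lysates in Laemmli buffer were immunoblotted for EGFR, p-EGFR and p-AKT. DC50 came from band quantification by nonlinear regression (variable slope).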

[3] = test system: Protein cereblon/Epidermal growth factor receptor (Homo sapiens), P00533+Q96SW2 [L858R]; experiment: Protac activity at CRBN/EGFR L858R mutant in human H3255 cells assessed as induction of EGFR degradation at >=50 nM treated 8 hrs post serum starvation measured after 16 hrs by Western blot analysis relative to control; format: cell-based; how it was run: as §1
[4] = test system: Protein cereblon/Epidermal growth factor receptor (Homo sapiens), P00533+Q96SW2 [UNDEFINED MUTATION]; experiment: Protac activity at CRBN/EGFR exon 19 deletion mutant in human HCC827 cells assessed as induction of EGFR degradation at 10 uM treated 8 hrs post serum starvation measured after 16 hrs by Western blot analysis relative to control; format: cell-based; how it was run: as §1
[5] = test system: Protein cereblon/Epidermal growth factor receptor (Homo sapiens), P00533+Q96SW2 [L858R]; experiment: Protac activity at CRBN/EGFR L858R mutant in human H3255 cells assessed as induction of EGFR degradation at 10 uM treated 8 hrs post serum starvation measured after 16 hrs by Western blot analysis; format: cell-based; how it was run: as §1
[6] = test system: Protein cereblon/Epidermal growth factor receptor (Homo sapiens), P00533+Q96SW2 [L858R]; experiment: Protac activity at CRBN/EGFR L858R mutant in human H3255 cells assessed as reduction in EGFR autophosphorylation up to 10 uM treated 8 hrs post serum starvation measured after 16 hrs by Western blot analysis; format: cell-based; how it was run: as §1
[7] = test system: Protein cereblon/Epidermal growth factor receptor (Homo sapiens), P00533+Q96SW2 [UNDEFINED MUTATION]; experiment: Protac activity at CRBN/EGFR exon 19 deletion mutant in human HCC827 cells assessed as reduction in AKT phosphorylation up to 10 uM treated 8 hrs post serum starvation measured after 16 hrs by Western blot analysis; format: cell-based; how it was run: as §1
[8] = test system: Protein cereblon/Epidermal growth factor receptor (Homo sapiens), P00533+Q96SW2 [L858R]; experiment: Protac activity at CRBN/EGFR L858R mutant in human H3255 cells assessed as reduction in AKT phosphorylation up to 10 uM treated 8 hrs post serum starvation measured after 16 hrs by Western blot analysis; format: cell-based; how it was run: as §1
[9] = test system: HCC827; experiment: Effect on AKT level in human HCC827 cells up to 10 uM treated 8 hrs post serum starvation measured after 16 hrs by Western blot analysis; format: ADME, cell-based; conditions: hcc827, 16 h
[10] = test system: NCI-H3255; experiment: Effect on AKT level in human H3255 cells up to 10 uM treated 8 hrs post serum starvation measured after 16 hrs by Western blot analysis; format: ADME, cell-based; conditions: nci-h3255, 16 h
[11] = molecular target: Epidermal growth factor receptor (Homo sapiens, UniProt P00533); experiment: Induction of wild-type EGFR degradation in human H1299 cells at up to 10 uM treated 8 hrs post serum starvation measured after 16 hrs by Western blot analysis; format: cell-based
[12] = test system: Protein cereblon/Epidermal growth factor receptor (Homo sapiens), P00533+Q96SW2 [UNDEFINED MUTATION]; experiment: Protac activity at CRBN/EGFR exon 19 deletion mutant in human HCC827 cells assessed as induction of EGFR degradation at 100 nM treated 8 hrs post serum starvation measured after 12 hrs by Western blot analysis relative to control; format: cell-based
How it was run: (§2)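 After 8 h serum starvation, cells got 100 nM degrader and were collected at serial time points for Western blot of EGFR and downstream signaling.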

[13] = test system: Protein cereblon/Epidermal growth factor receptor (Homo sapiens), P00533+Q96SW2 [L858R]; experiment: Protac activity at CRBN/EGFR L858R mutant in human H3255 cells assessed as reduction in AKT phosphorylation at 100 nM treated 8 hrs post serum starvation by Western blot analysis; format: cell-based; conditions: TDE = time-dependent effect; how it was run: as §2
[14] = test system: Protein cereblon/Epidermal growth factor receptor (Homo sapiens), P00533+Q96SW2 [UNDEFINED MUTATION]; experiment: Protac activity at CRBN/EGFR exon 19 deletion mutant in human HCC827 cells assessed as induction of EGFR degradation at 0.1 to 1 uM incubated for 8 hrs in absence of FBS by Western blot analysis; format: cell-based
[15] = test system: Protein cereblon/Epidermal growth factor receptor (Homo sapiens), P00533+Q96SW2 [L858R]; experiment: Protac activity at CRBN/EGFR L858R mutant in human H3255 cells assessed as induction of EGFR degradation at 0.1 to 1 uM incubated for 8 hrs in absence of FBS by Western blot analysis; format: cell-based
[16] = test system: Protein cereblon/Epidermal growth factor receptor (Homo sapiens), P00533+Q96SW2 [L858R]; experiment: Protac activity at CRBN/EGFR L858R mutant in human H3255 cells assessed as induction of EGFR degradation at 100 nM measured after 8 hrs in presence of neddylation inhibitor MLN4924 by Western blot analysis; format: cell-based
[17] = test system: Protein cereblon/Epidermal growth factor receptor (Homo sapiens), P00533+Q96SW2 [L858R]; experiment: Protac activity at CRBN/EGFR L858R mutant in human H3255 cells assessed as induction of EGFR degradation at 100 nM measured after 8 hrs in presence of negative control MS154N by Western blot analysis; format: cell-based
[18] = test system: Protein cereblon/Epidermal growth factor receptor (Homo sapiens), P00533+Q96SW2 [L858R]; experiment: Protac activity at CRBN/EGFR L858R mutant in human H3255 cells assessed as induction of EGFR degradation at 100 nM measured after 8 hrs in presence of EGFR inhibitor gefitinib by Western blot analysis; format: cell-based
[19] = test system: Protein cereblon/Epidermal growth factor receptor (Homo sapiens), P00533+Q96SW2 [UNDEFINED MUTATION]; experiment: Reversible protac activity at CRBN/EGFR exon 19 deletion mutant in human HCC827 cells assessed as recovery of EGFR degradation at 100 nM preincubated for 12 hrs followed by compound washout and measured after 24 hrs by Western blot analysis; format: cell-based
How it was run: (§3)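 Cells were serum-starved 8 h, then given degrader for 12 h. They were washed three times with PBS and harvested at the indicated time points after washout. EGFR, p-EGFR and p-AKT were read by Western blot.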

[20] = test system: Protein cereblon/Epidermal growth factor receptor (Homo sapiens), P00533+Q96SW2 [L858R]; experiment: Reversible protac activity at CRBN/EGFR L858R mutant in human H3255 cells assessed as recovery of EGFR degradation at 100 nM preincubated for 12 hrs followed by compound washout and measured up to 48 hrs by Western blot analysis; format: cell-based; how it was run: as §3
[21] = test system: Protein cereblon/Epidermal growth factor receptor (Homo sapiens), P00533+Q96SW2 [L858R]; experiment: Reversible protac activity at CRBN/EGFR L858R mutant in human H3255 cells assessed as recovery of EGFR phosphorylation at 100 nM preincubated for 12 hrs followed by compound washout and measured up to 48 hrs by Western blot analysis; format: cell-based; how it was run: as §3
[22] = test system: NCI-H3255; experiment: Antiproliferative activity against human H3255 cells measured after 3 days by CCK8 assay; format: functional, cell-based
How it was run: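 H3255 cells seeded 4000/well the night before, then exposed to serial dilutions for 3 days. Growth read by Cell Counting Kit-8; three independent experiments. IC50 from nonlinear regression (log inhibitor vs response, variable slope).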

[23] = test system: Protein cereblon/Epidermal growth factor receptor (Homo sapiens), P00533+Q96SW2 [UNDEFINED MUTATION]; experiment: Protac activity at CRBN/EGFR exon 19 deletion mutant in human HCC827 cells assessed as induction of EGFR degradation at 100 nM measured after 16 hrs by LC-MS analysis relative to control; format: cell-based
[24] = test system: HCC827; experiment: Up regulation of HMGCS1 expression in human HCC827 cells at 100 nM measured after 16 hrs by LC-MS analysis; format: functional, cell-based
How it was run: (§4)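 HCC-827 cells serum-starved 8 h, then treated at 100 nM for 16 h. Collected for label-free quantitative LC–MS proteomics; LFQ intensity compared between treated and control groups; three independent experiments.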

[25] = test system: HCC827; experiment: Down regulation of NELFE expression in human HCC827 cells at 100 nM measured after 16 hrs by LC-MS analysis; format: functional, cell-based; how it was run: as §4
[26] = Toxicity in Swiss albino mouse assessed as clinical changes at 50 mg/kg, ip; format: organism-based; conditions: in vivo

Sequence of Protein cereblon/Epidermal growth factor receptor (Homo sapiens), P00533+Q96SW2 [UNDEFINED MUTATION] (P00533 whole entry, looked up, stated change not applied): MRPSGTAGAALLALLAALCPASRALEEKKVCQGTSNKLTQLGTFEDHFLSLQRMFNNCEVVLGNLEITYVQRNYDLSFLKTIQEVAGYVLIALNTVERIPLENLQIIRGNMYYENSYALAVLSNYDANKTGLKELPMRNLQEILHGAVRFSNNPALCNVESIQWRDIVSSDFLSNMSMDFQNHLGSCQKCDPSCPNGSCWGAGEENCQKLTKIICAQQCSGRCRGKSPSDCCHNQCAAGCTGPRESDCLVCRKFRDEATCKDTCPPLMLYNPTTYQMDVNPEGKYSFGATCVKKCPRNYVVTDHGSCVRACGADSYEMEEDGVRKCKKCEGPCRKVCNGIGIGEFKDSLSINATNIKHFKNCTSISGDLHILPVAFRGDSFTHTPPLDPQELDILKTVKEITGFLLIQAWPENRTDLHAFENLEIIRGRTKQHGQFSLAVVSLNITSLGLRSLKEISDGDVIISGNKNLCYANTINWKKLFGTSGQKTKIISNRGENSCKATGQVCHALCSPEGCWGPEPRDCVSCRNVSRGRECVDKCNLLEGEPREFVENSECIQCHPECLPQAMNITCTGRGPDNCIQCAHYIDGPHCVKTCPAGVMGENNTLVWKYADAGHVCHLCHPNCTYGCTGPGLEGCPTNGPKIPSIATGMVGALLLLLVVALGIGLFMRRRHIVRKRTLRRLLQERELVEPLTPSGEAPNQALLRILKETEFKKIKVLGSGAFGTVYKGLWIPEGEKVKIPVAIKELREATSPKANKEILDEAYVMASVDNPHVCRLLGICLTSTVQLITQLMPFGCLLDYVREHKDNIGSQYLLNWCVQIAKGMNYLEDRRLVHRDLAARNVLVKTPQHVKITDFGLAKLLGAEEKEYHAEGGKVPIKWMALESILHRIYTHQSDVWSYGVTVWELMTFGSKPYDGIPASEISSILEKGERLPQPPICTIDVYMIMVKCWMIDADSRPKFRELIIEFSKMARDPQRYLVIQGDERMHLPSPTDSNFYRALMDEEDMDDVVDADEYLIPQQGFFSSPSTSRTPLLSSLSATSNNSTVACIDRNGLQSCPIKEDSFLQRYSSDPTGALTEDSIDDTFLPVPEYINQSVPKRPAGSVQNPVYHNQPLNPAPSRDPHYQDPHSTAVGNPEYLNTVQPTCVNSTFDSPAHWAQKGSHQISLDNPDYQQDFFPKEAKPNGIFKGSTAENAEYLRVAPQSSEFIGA
Sequence of Protein cereblon/Epidermal growth factor receptor (Homo sapiens), P00533+Q96SW2 [UNDEFINED MUTATION] (Q96SW2 whole entry, looked up, stated change not applied): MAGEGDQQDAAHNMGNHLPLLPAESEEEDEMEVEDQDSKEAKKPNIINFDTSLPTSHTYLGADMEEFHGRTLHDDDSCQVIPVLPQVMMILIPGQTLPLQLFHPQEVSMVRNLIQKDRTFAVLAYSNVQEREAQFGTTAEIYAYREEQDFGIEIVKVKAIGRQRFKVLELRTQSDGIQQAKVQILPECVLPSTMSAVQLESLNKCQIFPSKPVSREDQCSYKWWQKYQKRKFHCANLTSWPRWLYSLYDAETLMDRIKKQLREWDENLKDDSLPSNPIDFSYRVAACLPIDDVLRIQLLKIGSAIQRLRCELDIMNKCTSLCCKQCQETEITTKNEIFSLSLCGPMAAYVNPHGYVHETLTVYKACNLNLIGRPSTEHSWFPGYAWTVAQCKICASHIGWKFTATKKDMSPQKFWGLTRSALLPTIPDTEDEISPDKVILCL
Sequence of Epidermal growth factor receptor (P00533 whole entry): as the sequence (P00533 whole entry, looked up, stated change not applied) above

COc1cc2ncnc(Nc3ccc(F)c(Cl)c3)c2cc1OCCCN1CCN(CCC(=O)NCCCCCCCCOc2cccc3c2C(=O)N(C2CCC(=O)NC2=O)C3=O)CC1 (stereo unspecified)
Activity [1]: Dose-dependent effect
%max [2]: > 95%
%max [3]: > 95%
Activity [4]: inactive
Activity [5]: Active
Activity [6]: Active
Activity [7]: Active
Activity [8]: Active
Activity [9]: Non-Toxic
Activity [10]: Non-Toxic
Activity [11]: Not Active
Activity [12]: 100%
Activity [13]: Tde
Activity [14]: Active
Activity [15]: Active
Activity [16]: inactive
Activity [17]: inactive
Activity [18]: inactive
Activity [19]: Active
Activity [20]: Active
Activity [21]: Active
Activity [22]: Active
Activity [23]: > 75%
Activity [24]: Active
Activity [25]: Active
Activity [26]: Non-Toxic

Reference: ChEMBL document CHEMBL4376874, “Discovery of Potent and Selective Epidermal Growth Factor Receptor (EGFR) Bifunctional Small-Molecule Degraders” (J Med Chem, 2020)
